Results collected from several papers.
Each line is one published result; the experiments were not run side by side.
Effect on: metabolic stability
Host: human
Medium: liver microsomes

| Compound | setting | compound remaining [%] |
| --- | --- | --- |
| Nc1nc(-c2ccc(NC(=O)Nc3cccc(-c4c[nH]c(N)n4)c3F)cc2F)c[nH]1 | 5 µM, 1 h, pH 7.4 | > 80 |
| CC(C)NCC(O)COc1cccc2ccccc12 (centres unmarked) | 1 µM, 30 min | 63 |
| O=C(CCCO)N1N=C(c2c(-c3ccc(Cl)cc3)c3ccccc3[nH]c2=O)CC1c1ccc(Cl)cc1 (centres unmarked) | 1 µM, 20 min, pH 7.4 | 31 |
| Cc1cn(-c2ccc(-c3csc(Nc4c5c(nn4C)CCCC5)n3)cc2)cn1 | 1 µM, 30 min | 55 |
| CC[C@H](NC(=O)[C@H](CS(=O)(=O)CC1CC1)N[C@@H](c1ccc(F)cc1)C(F)(F)F)C(=O)C(=O)NC1CC1 | 1 h | 93 |
| O=C(Nc1ccc(S(=O)(=O)N2CCC(Cl)CC2)cc1)c1ccc([N+](=O)[O-])o1 | 1 µM, 1 h, pH 7.4 | 0.49 |
| Nc1nc(-c2cccc(NC(=O)Nc3cccc(-c4c[nH]c(N)n4)c3)c2)c[nH]1 | 5 µM, 1 h, pH 7.4 | > 80 |
| CS(=O)(=O)c1ccc(-c2cnc(N)c(-c3ccc(C(F)(F)F)nc3)c2)cc1 | 1 µM, 30 min | 92 |
